# Data taken from article PMC10441411 (bioRxiv, 2023).
# Peptide text beside a SMILES is read from it. * marks the point of attachment. Cbz = O=C(OCc1ccccc1)*
# How the values were obtained:
# [1] = target: NR4A1 (Homo sapiens, UniProt P22736); experiment: NR4A1 degradation in human cell lines by immunoblotting; type: cell-based; details: CHL-1 cells
# Method in brief: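 CHL-1 and A375 human melanoma cells were grown in DMEM with 10% FBS and penicillin/streptomycin. Screening used 250 nM test compound for 16 h, read by immunoblot plus densitometry (n=2). A 16 h dose series gave the 50% degradation concentration. For pathway tests, CHL-1 were pretreated 10 min with 0.5 μM MG132 or 10 μM VHL 032, then exposed 16 h to DMSO or 500 nM. Lysates were made in RIPA with DTT.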
# [2] = tested on: NR4A1 mRNA; experiment: NR4A1 mRNA by qPCR in CHL-1 cells; type: cell-based, human; details: 500 nM, time course, ACTB control
# [3] = tested on: MC38 colon adenocarcinoma; experiment: MC38 colon cancer syngeneic tumor growth; type: in vivo, mouse; details: WT mice; 1.8 mg/kg NR-V04 or 0.75 mg/kg celastrol i.p. twice a week from day 7
# Method in brief: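 Mouse MC38 or Yummer1.7 cells (5 × 10^5) in PBS injected s.c. into 7–9-week-old WT or NSG hosts. Dosing started day 7 once tumors were palpable: test compound 1.8 mg/kg i.p. twice weekly, with celastrol 0.75 mg/kg (1.67 μmol/kg) in MC38 only. Vehicle was 50% phosal PG/45% miglyol 810N/5% polysorbate 80. Tumors were grown to 2 cm diameter endpoint.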
# [4] = tested on: B16F10 melanoma; experiment: B16F10 melanoma syngeneic tumor growth; type: in vivo, mouse; details: WT mice; 1.8 mg/kg NR-V04 or 0.75 mg/kg celastrol i.p. twice a week from day 7
# [5] = target: NR4A1; details: read-out: binding affinity of celastrol to NR4A1 (Kd); cited from earlier work
# NR4A1 (Homo sapiens, UniProt P22736), sequence (P22736 whole entry): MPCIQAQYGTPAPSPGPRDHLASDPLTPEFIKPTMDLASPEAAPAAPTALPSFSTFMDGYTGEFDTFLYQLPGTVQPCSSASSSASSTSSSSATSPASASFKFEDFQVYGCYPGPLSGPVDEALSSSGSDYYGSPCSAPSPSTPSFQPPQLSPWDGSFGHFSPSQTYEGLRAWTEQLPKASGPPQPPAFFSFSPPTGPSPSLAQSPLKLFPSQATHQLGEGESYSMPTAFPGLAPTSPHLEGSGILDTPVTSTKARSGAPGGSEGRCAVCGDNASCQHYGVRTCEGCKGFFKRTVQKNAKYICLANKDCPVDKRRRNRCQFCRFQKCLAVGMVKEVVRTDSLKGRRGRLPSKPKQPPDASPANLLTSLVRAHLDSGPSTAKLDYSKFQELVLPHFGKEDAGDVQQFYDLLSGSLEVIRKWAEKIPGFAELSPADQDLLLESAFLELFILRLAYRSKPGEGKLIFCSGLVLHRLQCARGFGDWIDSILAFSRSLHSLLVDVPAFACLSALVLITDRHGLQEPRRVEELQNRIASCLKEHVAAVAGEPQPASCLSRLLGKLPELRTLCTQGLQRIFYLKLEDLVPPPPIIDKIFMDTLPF
smiles,measurement,setting,value
CC(C)C[C@@H](C=O)NC(=O)[C@H](CC(C)C)NC(=O)[C@H](CC(C)C)NC(=O)OCc1ccccc1 [MG132] (Cbz-Leu-Leu-Leu-aldehyde),effect of pretreatment on NR-V04-reduced NR4A1 protein level,"[1]; 0.5 μM MG132 10 minutes, then 500 nM NR-V04 16 hours",effectively rescued
CC(=O)N[C@H](C(=O)N1C[C@H](O)C[C@H]1C(=O)NCc1ccc(-c2scnc2C)cc1)C(C)(C)C [VHL-032],effect of pretreatment on NR-V04-induced degradation of NR4A1,"[1]; 10 μM VHL 032 10 minutes, then 500 nM NR-V04 16 hours",prevented
CC1=C(O)C(=O)C=C2C1=CC=C1[C@@]2(C)CC[C@@]2(C)[C@@H]3C[C@](C)(C(=O)O)CC[C@]3(C)CC[C@]12C [celastrol],"NR4A1 protein level, initial screening","[1]; 250 nM, 16 hours, immunoblotting and densitometry",did not alter
same,NR4A1 protein level,"[1]; 16 hours, dose series",did not change
same,NR4A1 mRNA level,[2],increase in NR4A1 mRNA levels after 2 hrs
same,"tumor growth, MC38 model",[3],failed to inhibit tumor growth
same,"tumor growth, B16F10 melanoma",[4],increased growth
same,Kd,[5],290 nM
